# Measured values as given in ChEMBL document CHEMBL1137665, “Antistaphylococcal activity of CG400549, a new experimental FabI inhibitor, compared with that of other agents” (2007).
# What was measured:
# Type in all cases: functional
# Staphylococcus aureus [1] = experiment: Antimicrobial activity against methicillin-susceptible Staphylococcus aureus 540 by agar dilution CLSI method
# Procedure, shortened: (§1)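 CLSI agar dilution MIC against S. aureus clinical isolates. Calcium was added to the medium for daptomycin testing. Vancomycin plates were read after a full 24-h incubation.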
# Staphylococcus aureus [2] = experiment: Antimicrobial activity against methicillin-susceptible Staphylococcus aureus 540 after single-step resistance selection by agar dilution CLSI method
# Procedure, shortened: (§2)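 Single-step selection on drug-containing agar across 10 strains (2 MSSA, 8 MRSA, including VRSA and VISA). Colonies arising on confluent background growth were retested by CLSI agar dilution MIC. Resistance was defined as an MIC more than 4× the parent MIC.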
# Staphylococcus aureus [3] = experiment: Antimicrobial activity against methicillin-susceptible Staphylococcus aureus by agar dilution CLSI method; procedure, shortened: as §1
# Staphylococcus aureus [4] = experiment: Antimicrobial activity against vancomycin-resistant Staphylococcus aureus 510 Hershey after 14 passages with quinupristin-dalfopristin measured after 10 antibiotic-free subculture by multi-step resistance selection technique
# Procedure, shortened: (§3)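 Multistep-selected mutants (daily passage at subinhibitory drug levels) then subcultured 10 times daily on antibiotic-free medium; MIC redetermined afterwards and compared with the MIC recorded at the end of selection; clone identity to parent checked by pulsed-field gel electrophoresis.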
# Staphylococcus aureus [5] = experiment: Antimicrobial activity against panton-valentine leukocidin-positive community-acquired methicillin-resistant Staphylococcus aureus 490 by agar dilution CLSI method
# Procedure, shortened: (§4)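 Agar dilution MIC per CLSI methodology; calcium supplemented for daptomycin testing; vancomycin plates read after a full 24-h incubation.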
# Staphylococcus aureus [6] = experiment: Antimicrobial activity against vancomycin-intermediate Staphylococcus aureus 555 Hershey by agar dilution CLSI method; procedure, shortened: as §4
# Staphylococcus aureus [7] = experiment: Antimicrobial activity against methicillin and vancomycin-resistant Staphylococcus aureus 510 after single-step resistance selection by agar dilution CLSI method; procedure, shortened: as §2
# Staphylococcus aureus [8] = experiment: Antimicrobial activity against panton-valentine leukocidin-positive community-acquired methicillin-resistant Staphylococcus aureus 490 after 17 passages with CG400549 measured after 10 antibiotic-free subculture by multi-step resistance selection technique; procedure, shortened: as §3
# Staphylococcus aureus [9] = experiment: Antimicrobial activity against methicillin and vancomycin-resistant Staphylococcus aureus 509 after single-step resistance selection by agar dilution CLSI method; procedure, shortened: as §2
# Staphylococcus aureus [10] = experiment: Antimicrobial activity against methicillin-resistant Staphylococcus aureus by agar dilution CLSI method; procedure, shortened: as §1
# Staphylococcus aureus [11] = experiment: Antimicrobial activity against panton-valentine leukocidin-positive community-acquired methicillin-resistant Staphylococcus aureus 490 after 14 passages with daptomycin measured after 10 antibiotic-free subculture by multi-step resistance selection technique; procedure, shortened: as §3
# Staphylococcus aureus [12] = experiment: Antimicrobial activity against methicillin-resistant Staphylococcus aureus 547 after 21 passages with quinupristin-dalfopristin measured after 10 antibiotic-free subculture by multi-step resistance selection technique
# Procedure, shortened: (§5)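 Mutants from multistep daily serial passage in subinhibitory drug were then subcultured daily 10 times on antibiotic-free medium. MIC was redetermined after these subcultures to assess stability. Clone identity was checked by pulsed-field gel electrophoresis.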
# Staphylococcus aureus [13] = experiment: Antimicrobial activity against methicillin-resistant Staphylococcus aureus 525 by agar dilution CLSI method; procedure, shortened: as §1
# Staphylococcus aureus [14] = experiment: Antimicrobial activity against methicillin-resistant Staphylococcus aureus 547 after 48 passages with Linezolid measured after 10 antibiotic-free subculture by multi-step resistance selection technique; procedure, shortened: as §5
# Staphylococcus aureus [15] = experiment: Antimicrobial activity against methicillin-susceptible Staphylococcus aureus 540 after 16 passages with quinupristin-dalfopristin measured after 10 antibiotic-free subculture by multi-step resistance selection technique; procedure, shortened: as §5
# Staphylococcus aureus [16] = experiment: Antimicrobial activity against methicillin-resistant Staphylococcus aureus 525 after single-step resistance selection by agar dilution CLSI method; procedure, shortened: as §2
# Staphylococcus aureus [17] = experiment: Antimicrobial activity against methicillin-resistant Staphylococcus aureus 547 after single-step resistance selection by agar dilution CLSI method; procedure, shortened: as §2
# Staphylococcus aureus [18] = experiment: Antimicrobial activity against vancomycin-intermediate Staphylococcus aureus 555 Hershey after 20 passages with quinupristin-dalfopristin measured after 10 antibiotic-free subculture by multi-step resistance selection technique; procedure, shortened: as §3
# Staphylococcus aureus [19] = experiment: Antimicrobial activity against panton-valentine leukocidin-negative community-acquired methicillin-resistant Staphylococcus aureus 481 after 16 passages with quinupristin-dalfopristin measured after 10 antibiotic-free subculture by multi-step resistance selection technique; procedure, shortened: as §5
# Staphylococcus aureus [20] = experiment: Antimicrobial activity against methicillin-resistant Staphylococcus aureus 547 after 21 passages with daptomycin measured after 10 antibiotic-free subculture by multi-step resistance selection technique; procedure, shortened: as §5
# Staphylococcus aureus [21] = experiment: Antimicrobial activity against methicillin-resistant Staphylococcus aureus 490 after single-step resistance selection by agar dilution CLSI method; procedure, shortened: as §2
# Staphylococcus aureus [22] = experiment: Antimicrobial activity against vancomycin-resistant Staphylococcus aureus 509 Michigan after 20 passages with daptomycin measured after 10 antibiotic-free subculture by multi-step resistance selection technique; procedure, shortened: as §3
# Staphylococcus aureus [23] = experiment: Antimicrobial activity against vancomycin-intermediate Staphylococcus aureus 504 after 22 passages with Linezolid measured after 10 times antibiotic-free subculture by multi-step resistance selection technique; procedure, shortened: as §3
# Staphylococcus aureus [24] = experiment: Antimicrobial activity against methicillin-resistant vancomycin-intermediate Staphylococcus aureus 504 after single-step resistance selection by agar dilution CLSI method; procedure, shortened: as §2
# Staphylococcus aureus [25] = experiment: Antimicrobial activity against panton-valentine leukocidin-negative community-acquired methicillin-resistant Staphylococcus aureus 481 after 37 passages with Linezolid measured after 10 antibiotic-free subculture by multi-step resistance selection technique; procedure, shortened: as §5
# Staphylococcus aureus [26] = experiment: Antimicrobial activity against methicillin-resistant vancomycin-intermediate Staphylococcus aureus 555 after single-step resistance selection by agar dilution CLSI method; procedure, shortened: as §2
# Staphylococcus aureus [27] = experiment: Antimicrobial activity against methicillin-resistant Staphylococcus aureus 525 after 14 passages with CG400549 measured after 10 antibiotic-free subculture by multi-step resistance selection technique; procedure, shortened: as §5
# Staphylococcus aureus [28] = experiment: Antimicrobial activity against methicillin-resistant Staphylococcus aureus 481 after single-step resistance selection by agar dilution CLSI method; procedure, shortened: as §2
# Staphylococcus aureus [29] = experiment: Antimicrobial activity against panton-valentine leukocidin-negative community-acquired methicillin-resistant Staphylococcus aureus 481 after 14 passages with CG400549 measured after 10 antibiotic-free subculture by multi-step resistance selection technique; procedure, shortened: as §5
# Staphylococcus aureus [30] = experiment: Antimicrobial activity against methicillin-susceptible Staphylococcus aureus 543 after 14 passages with CG400549 measured after 10 antibiotic-free subculture by multi-step resistance selection technique; procedure, shortened: as §5
# Staphylococcus aureus [31] = experiment: Antimicrobial activity against methicillin-susceptible Staphylococcus aureus 543 after single-step resistance selection by agar dilution CLSI method; procedure, shortened: as §2
# Staphylococcus aureus [32] = experiment: Antimicrobial activity against methicillin-susceptible Staphylococcus aureus 540 after 14 passages with CG400549 measured after 10 antibiotic-free subculture by multi-step resistance selection technique; procedure, shortened: as §5
# Staphylococcus aureus [33] = experiment: Antimicrobial activity against panton-valentine leukocidin-negative community-acquired methicillin-resistant Staphylococcus aureus 481 by agar dilution CLSI method; procedure, shortened: as §1
# Staphylococcus aureus [34] = experiment: Antimicrobial activity against methicillin-resistant Staphylococcus aureus 547 after 14 passages with CG400549 measured after 10 antibiotic-free subculture by multi-step resistance selection technique; procedure, shortened: as §5
# Staphylococcus aureus [35] = experiment: Antimicrobial activity against vancomycin-resistant Staphylococcus aureus 510 Hershey by agar dilution CLSI method; procedure, shortened: as §4
# Staphylococcus aureus [36] = experiment: Antimicrobial activity against vancomycin-resistant Staphylococcus aureus 510 Hershey after 14 passages with CG400549 measured after 10 antibiotic-free subculture by multi-step resistance selection technique; procedure, shortened: as §3
# Staphylococcus aureus [37] = experiment: Antimicrobial activity against panton-valentine leukocidin-positive community-acquired methicillin-resistant Staphylococcus aureus 490 after 23 passages with quinupristin-dalfopristin measured after 10 antibiotic-free subculture by multi-step resistance selection technique; procedure, shortened: as §3
# Staphylococcus aureus [38] = experiment: Antimicrobial activity against community-acquired vancomycin-intermediate Staphylococcus aureus 504 by agar dilution CLSI method; procedure, shortened: as §1
smiles,measurement,setting,value
CCCCCCCCCC(=O)N[C@@H](Cc1c[nH]c2ccccc12)C(=O)N[C@H](CC(N)=O)C(=O)N[C@@H](CC(=O)O)C(=O)N[C@@H]1C(=O)NCC(=O)N[C@@H](CCCN)C(=O)N[C@@H](CC(=O)O)C(=O)N[C@H](C)C(=O)N[C@@H](CC(=O)O)C(=O)NCC(=O)N[C@H](CO)C(=O)N[C@@H]([C@H](C)CC(=O)O)C(=O)N[C@@H](CC(=O)c2ccccc2N)C(=O)O[C@@H]1C,MIC,Staphylococcus aureus [1],1 µg/mL
same,MIC,Staphylococcus aureus [2],0.5 µg/mL
same,MIC50,Staphylococcus aureus [3],1 µg/mL
same,MIC90,Staphylococcus aureus [3],1 µg/mL
same,MIC,Staphylococcus aureus [4],0.5 µg/mL
same,MIC,Staphylococcus aureus [5],1 µg/mL
same,MIC,Staphylococcus aureus [6],16 µg/mL
same,MIC,Staphylococcus aureus [7],0.5 µg/mL
same,MIC,Staphylococcus aureus [8],1 µg/mL
same,MIC,Staphylococcus aureus [9],0.5 µg/mL
same,MIC50,Staphylococcus aureus [10],0.5 µg/mL
same,MIC90,Staphylococcus aureus [10],0.5 µg/mL
same,MIC,Staphylococcus aureus [11],4 µg/mL
same,MIC,Staphylococcus aureus [12],1 µg/mL
same,MIC,Staphylococcus aureus [13],1 µg/mL
same,MIC,Staphylococcus aureus [14],2 µg/mL
same,MIC,Staphylococcus aureus [15],2 µg/mL
same,MIC,Staphylococcus aureus [16],0.5 µg/mL
same,MIC,Staphylococcus aureus [17],0.5 µg/mL
same,MIC,Staphylococcus aureus [18],2 µg/mL
same,MIC,Staphylococcus aureus [19],1 µg/mL
same,MIC,Staphylococcus aureus [20],4 µg/mL
same,MIC,Staphylococcus aureus [21],0.5 µg/mL
same,MIC,Staphylococcus aureus [22],4 µg/mL
same,MIC,Staphylococcus aureus [23],1 µg/mL
same,MIC,Staphylococcus aureus [24],0.5 µg/mL
same,MIC,Staphylococcus aureus [25],1 µg/mL
same,MIC,Staphylococcus aureus [26],0.5 µg/mL
same,MIC,Staphylococcus aureus [27],1 µg/mL
same,MIC,Staphylococcus aureus [28],0.5 µg/mL
same,MIC,Staphylococcus aureus [29],1 µg/mL
same,MIC,Staphylococcus aureus [30],1 µg/mL
same,MIC,Staphylococcus aureus [31],0.5 µg/mL
same,MIC,Staphylococcus aureus [32],1 µg/mL
same,MIC,Staphylococcus aureus [33],1 µg/mL
same,MIC,Staphylococcus aureus [34],1 µg/mL
same,MIC,Staphylococcus aureus [35],1 µg/mL
same,MIC,Staphylococcus aureus [36],1 µg/mL
same,MIC,Staphylococcus aureus [37],1 µg/mL
same,MIC,Staphylococcus aureus [38],4 µg/mL
